T cell HTS – modulators of CD8 T cell-vesicle binding, primary screen, mouse 2C CD8+ T cells, flow cytometry; 2C CD8+ T cell-vesicle binding; active compounds read low; response (vesicle binding), % at 7 µM; actives 0.068% (n = 330,000);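 active means response, share of CD8 T cells binding vesicles, and their 90th percentile fluorescence all below set limits, cut at about 80% in these data, passing the limit was not always enough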;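 further: values below 100% mean blocked vesicle binding to the CD8+ T cells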
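Material: murine 2C transgenic CD8+ T lymphocytes / Also added: QL9-peptide-loaded Drosophila micro-vesicles bearing Ld, ICAM-1 and B7-1 / Schedule: binding step 1.5 h, 37 °C, antibody labelling 20 min, ice / Signal: flow cytometry, PE anti-B7-1 (FL2) versus Alexa647 anti-CD8 (FL8), PFA-fixed / Evaluation: percent CD8+ FL2 mean versus row control / Benchmarks: naked versus QL9-loaded vesicles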
CHT block – inhibitors of human choline transporter CHT; High affinity choline transporter 1 (Homo sapiens), Q9GZV3; CHT-expressing cells, membrane potential dye, choline response; active compounds read low; B-score at 10 µM; actives 0.86% (n = 310,000); AID 488975, 2010;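 active means B-score over 3 SD under the library average, and starting fluorescence ratio not unusually high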;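 further: choline stimulus applied at its EC90 after an EC20 pre-addition; B-score computed on integrated fluorescence ratio after choline addition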
CHT allo act – CHT positive allosteric modulators, primary screen, cell-based, membrane potential dye, choline EC20 | High affinity choline transporter 1 (Homo sapiens), Q9GZV3 | CHT-expressing cells; active compounds read high; LV-AA mutant CHT in HEK293 cells | B-score at 10 µM | actives 0.49% (n = 310,000) | AID 488977, 2010;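 active means initial fluorescence not abnormally high and integrated response B-score, plate-corrected, over 3 SD above library mean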
VLA-4 inh – inhibition in human VLA-4 binding assay, primary screen, VLA-4 allosteric modulator project, MLPCN library, flow cytometry, VLA-4 expressing cells; Integrin alpha-4 (Homo sapiens), P13612; ligand binding flow cytometry; inhibition, % (about 7 µM as worked out from the volumes in the protocol); actives 0.2% (n = 330,000); in the data active means inhibition above about 50%
Target sequence (P13612 whole entry, looked up): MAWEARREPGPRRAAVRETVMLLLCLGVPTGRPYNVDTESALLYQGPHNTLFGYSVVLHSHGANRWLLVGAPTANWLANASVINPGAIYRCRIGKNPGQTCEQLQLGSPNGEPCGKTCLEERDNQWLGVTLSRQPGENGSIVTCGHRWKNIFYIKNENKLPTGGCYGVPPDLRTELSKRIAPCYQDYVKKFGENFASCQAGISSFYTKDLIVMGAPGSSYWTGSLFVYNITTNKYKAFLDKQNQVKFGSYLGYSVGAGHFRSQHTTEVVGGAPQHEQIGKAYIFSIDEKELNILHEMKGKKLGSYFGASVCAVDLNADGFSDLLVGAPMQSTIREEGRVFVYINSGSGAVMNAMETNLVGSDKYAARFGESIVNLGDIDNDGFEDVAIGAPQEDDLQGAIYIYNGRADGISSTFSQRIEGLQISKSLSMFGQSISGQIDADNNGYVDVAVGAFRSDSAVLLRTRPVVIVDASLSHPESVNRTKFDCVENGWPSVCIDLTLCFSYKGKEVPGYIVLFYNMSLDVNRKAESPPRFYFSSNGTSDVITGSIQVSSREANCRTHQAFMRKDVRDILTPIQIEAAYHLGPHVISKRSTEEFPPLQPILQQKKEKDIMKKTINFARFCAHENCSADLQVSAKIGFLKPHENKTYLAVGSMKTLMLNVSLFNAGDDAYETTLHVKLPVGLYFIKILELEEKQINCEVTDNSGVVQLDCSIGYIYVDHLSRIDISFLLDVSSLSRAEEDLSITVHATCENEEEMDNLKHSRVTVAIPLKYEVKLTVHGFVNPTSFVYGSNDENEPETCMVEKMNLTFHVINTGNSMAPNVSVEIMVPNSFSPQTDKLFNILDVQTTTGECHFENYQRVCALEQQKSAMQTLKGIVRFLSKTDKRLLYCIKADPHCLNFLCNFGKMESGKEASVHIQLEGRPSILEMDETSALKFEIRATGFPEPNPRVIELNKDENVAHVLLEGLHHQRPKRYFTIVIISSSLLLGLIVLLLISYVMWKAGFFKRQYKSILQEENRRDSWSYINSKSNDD
CHT act confirm – CHT activators, confirmation, cell-based, membrane potential dye, duplicate; actives 91% (n = 2,500); CHT-expressing cells, membrane potential dye fluorescence (FDSS); % of choline EC20–EC90 response window; HEK293 expressing CHT LV-AA mutant; choline added at its EC20; activation, % at 10 µM; shares compounds with CHT allo act;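 active means primary screen active, with duplicate mean activation above negative control mean plus 3 SD, cut at about 11% in these data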
HEK293 MP dye – membrane potential response in parental HEK293 cells, counter-screen for CHT activator project, cell-based, membrane potential dye. shares compounds with CHT allo act. membrane potential dye fluorescence (FDSS); measured after EC20 choline addition. ratio readout change at 10 µM, hits read low. actives 62% (n = 2,500). AID 623908, 2012;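 active means duplicate-averaged ratio beyond 3 SD from buffer wells, up or down, though filed actives are nearly all decreases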
Numbers without * were called inactive; i = inactive; nt = no result given. Rows were chosen to be rich in hits. Some 1.5% of all compounds tested hit in one or more screens of this group.

SMILES | T cell HTS | CHT block | CHT allo act | VLA-4 inh | CHT act confirm | HEK293 MP dye
CNC(=O)Cn1c(C)cc(=O)c2cccc(C)c21 | 428 | i | 10* | -3 | 63* | -73*
Cc1cc(OC(C)C(=O)NCCCN2CCOCC2)c2c(C)cc(=O)oc2c1 (centres undefined) | 348 | i | i | 16 | 50* | -41*
Cc1ccc2c(c1)sc1nc(=O)ccn12 | i | i | i | 34 | 40* | -38*
COC(=O)CC(NC(=O)Nc1ccccc1F)c1ccc2c(c1)OCO2 (centres undefined) | 201 | i | i | 13 | nt | nt
COCCCNC1=C(Cl)C(=O)c2ccccc2C1=O | 218 | i | i | 0 | nt | nt
COc1cc2c(cc1OC)C(c1ccc([N+](=O)[O-])cc1)N(C(C)=O)CC2 (centres undefined) | 212 | i | i | 5 | nt | nt
CCC(C)NC(=O)C1CCN(CCCc2ccccc2)CC1 (centres undefined) | 209 | i | i | 28 | nt | nt
Cc1ccc(COn2c(-c3ccc(Cl)cc3Cl)nc3ncccc32)cc1 | 196 | i | 6.6* | -8 | 31* | i
CC(NCCC(Cc1ccccc1)c1ccco1)c1ccccc1 (centres undefined) | 212 | i | i | -42 | nt | nt
Cc1ccc(N2CCN(S(=O)(=O)c3ccc4c(c3)oc(=O)n4C)CC2C)cc1 (centres undefined) | 191 | i | i | 7 | nt | nt
CS(=O)(=O)Nc1ccc2c(c1)C(=O)OC2 | 233 | i | i | -6 | nt | nt
CC1CN(C2=Nc3cccc4cccc2c34)CC(C)O1 (centres undefined) | 364 | i | i | 1 | 58* | -56*
CCn1c(SCCN2CCOCC2)nc2c1c(=O)n(C)c(=O)n2C | 318 | i | i | 2 | 49* | -38*
Cc1ccc(OCCC(=O)OCC(=O)c2c(N)n(CC(C)C)c(=O)n(C)c2=O)cc1 | 234 | nt | nt | 0 | nt | nt
CCOC(=O)c1cnc2c(OC)cccc2c1Nc1ccc2c(c1)OCCO2 | 95 | i | i | -8 | nt | nt
COc1ccc(CCN(C)C(=O)c2cc(=O)c3ccccc3o2)cc1OC | 174 | i | i | 7 | nt | nt
COC(=O)c1ccc(N2CCN(C)CC2)c(NC(=O)COc2ccc(OC)cc2)c1 | 93 | i | 9.2* | 42 | 69* | -65*
Cc1c(NS(=O)(=O)c2ccc3c(c2)OCCO3)cccc1-c1nc2cccnc2s1 | 295 | i | i | -2 | nt | nt
CN1CCN(NC(=O)c2cc(-c3ccc(Cl)s3)nc3ccccc23)CC1 | 552 | i | i | 3 | 7 | -37*
Cc1noc(C)c1NC(=O)N(C)C[C@H]1Oc2ccc(NC(=O)Nc3ccc4c(c3)OCO4)cc2C(=O)N([C@H](C)CO)C[C@@H]1C | 541 | nt | nt | -6 | nt | nt
COc1ccc2c(c1)c1c3n2CCN(C)C3=NCC1 | 148 | i | i | -2 | 53* | -60*
CCCC(C)CO (centres undefined) | 917 | nt | nt | 16 | nt | nt
CCN(CC)CCCCNc1ncc2cc(-c3cc(OC)cc(OC)c3)c(NC(=O)NC(C)(C)C)nc2n1 | 500 | i | 6.7* | 4 | 47* | -23*
Cc1cc(C)n2nc(C(=O)Nc3ccc(S(=O)(=O)N4CCCCC4)cc3)nc2n1 | 363 | i | i | -3 | 22* | -24*
O=[N+]([O-])c1ccc(C[n+]2cccc3ccc4cccnc4c32)cc1 | 138 | i | i | -7 | nt | nt
SMILES | T cell HTS | CHT block | CHT allo act | VLA-4 inh | CHT act confirm | HEK293 MP dye
Cc1ccc(Cn2c(SCCN3CCCCC3)nc3c2c(=O)n(C)c(=O)n3C)cc1 | 176 | i | i | 13 | 49* | -44*
CCC(C)(C)C1CCc2nc3ccccc3c(C(=O)OC(C)C(=O)Nc3c(C)n(C)n(-c4ccccc4)c3=O)c2C1 (centres undefined) | 364 | i | 11* | 25 | 32* | i
CCCc1cc(=O)n2nc(N3CCC(C(=O)NCc4ccc(C)o4)CC3)sc2n1 | 392 | i | i | -8 | nt | nt
Cn1c(CCN2CCCCC2)nc2cc([N+](=O)[O-])ccc21 | 209 | i | 8.5* | -9 | 58* | -62*
Cc1cccc2nc(-c3cccnc3)c(NCCC(C)C)n12 | 364 | i | i | -316 | 41* | i
COCc1cc(CNC(=O)C2CCC(=O)N(Cc3ccccc3OC)C2)[nH]n1 (centres undefined) | 368 | i | i | 16 | nt | nt
O=C(NNC(=O)C1CC1)c1ccc(-c2ccccc2)cc1 | 120 | i | i | -6 | nt | nt
COc1ccc(-c2cn(CCC(=O)O)c(C)n2)cc1 | 247 | i | i | 22 | nt | nt
COc1ccc2c(=O)cc(-c3cccnc3)oc2c1OC | 470 | i | 7.6* | -3 | 79* | -72*
CCc1cccc(CC)c1-n1c(SCC(=O)N2CCc3ccccc3C2)nnc1-c1cccnc1 | 470 | i | i | 0 | 8 | i
COCCNC(=O)/C(C#N)=C/c1ccc(SC)cc1 | 219 | i | i | 7 | nt | nt
COc1cc(/C=C/C(=O)N2CC(C)OC(C)C2)cc(OC)c1OC (centres undefined) | 146 | i | i | 6 | nt | nt
C=CC[n+]1ccc2ccccc2c1C | 312 | i | 7.7* | -11 | 65* | -61*
CCN(CC)CCCNC1=C(Cl)C(=O)c2ccccc2C1=O | 150 | i | i | 2 | 61* | -54*
CN(Cc1ccc(-n2cccn2)cc1)Cc1cn(C)nc1-c1ccccc1F | 625 | i | i | 13 | nt | nt
COc1ccc(C(=O)CN2CCN(c3cc(C)nc4ccccc34)CC2)cc1 | 319 | i | 8.5* | -4 | 64* | -78*
CN(C(=O)CN(C)S(=O)(=O)c1ccc(F)cc1)c1c(N)n(Cc2ccccc2)c(=O)[nH]c1=O | 952 | i | i | 0 | nt | nt
CN(Cc1ccccc1)c1nc2c(c(=O)n(C)c(=O)n2C)n1CCCc1ccccc1 | 381 | i | 8.7* | 1 | 25* | i
O=C(CCNC(=O)c1ccccc1)N/N=C/c1ccc([N+](=O)[O-])cc1 | 164 | i | i | 3 | nt | nt
CN(CC(=O)Nc1ccccc1C(F)(F)F)C(=O)c1cccc(-n2cccc2)c1 | 281 | i | i | -5 | nt | nt
COc1cc(/C=C/C(=O)NC(C)CCc2ccccc2)cc(OC)c1OC (centres undefined) | 22 | i | i | nt | 0 | i
COc1ccc(-c2c[n+](CC(=O)c3cccs3)c3n2CCC3)cc1 | 809 | i | i | -8 | 44* | -31*
CCN1CCN(c2ccc(S(=O)(=O)N3CCCCC3)cc2NC(=O)/C=C/c2cccc(OC)c2OC)CC1 | 262 | i | i | -4 | 41* | -31*
